ChEMBL document CHEMBL5724801, “EUbOPEN Chemogenomics Library - Multiplex” (2024)
Values joined by “and” are separate entries in the source; they are usually repeats but may differ in a detail not shown here. Equal entries are not always repeated.

System: U2OS
Experiment: Multiplex assay against U2OS
Assay type: toxicity, cell-based
Details: human
Outline: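 Per cents of healthy-nucleus cells form the tubulin, mitochondrial-mass and membrane-permeability phenotype values. Live cells were stained at seeding with Hoechst33342, BioTracker Green Microtubule Cytoskeleton Dye, MitoTracker Red and Annexin V Alexa Fluor 680. After compound addition they were imaged on a CQ1 microscope at 37°C and 5% CO2, and CellPathfinder machine-learning gating split them into Hoechst high-intensity objects or normal cells, normal cells into healthy, pyknosed or fragmented nuclei, and pyknosed cells into mitotic or apoptotic.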

[1] = 12 h, 1 µM, compound concentration 1 uM
[2] = 12 h, 10 µM, compound concentration 10 uM
[3] = 24 h, 1 µM, compound concentration 1 uM
[4] = 24 h, 10 µM, compound concentration 10 uM
[5] = 48 h, 1 µM, compound concentration 1 uM
[6] = 48 h, 10 µM, compound concentration 10 uM

## O=c1nc2[nH]c3ccccc3nc-2c(=O)[nH]1 [ALLOXAZINE]
[1]
  Population Apoptotic (%): 70% and 75%
  Population Fragmented Nuclei (%): 25% and 15%
  Population Healthy Nuclei (%): 61% and 74%
  Population Hoechst High Intensity Objects (%): 2%
  Population Membrane Permeable-Phenotype (%): 5%
  Population Mitochondria Different-Phenotype (%): 0% and 5%
  Population Mitotic Cells (%): 29% and 25%
  Population Normal (%): 97%
  Population Pyknosed Nuclei (%): 12% and 10%
  Population Tubulin-Different-Phenotype (%): 3%
  Total Cell Count: 195 and 122
[2]
  Population Apoptotic (%): 86% and 88%
  Population Fragmented Nuclei (%): 33% and 13%
  Population Healthy Nuclei (%): 59% and 78%
  Population Hoechst High Intensity Objects (%): 0% and 1%
  Population Membrane Permeable-Phenotype (%): 7%
  Population Mitochondria Different-Phenotype (%): 0% and 5%
  Population Mitotic Cells (%): 13% and 11%
  Population Normal (%): 99% and 98%
  Population Pyknosed Nuclei (%): 7%
  Population Tubulin-Different-Phenotype (%): 1% and 3%
  Total Cell Count: 212 and 119
[3]
  Population Apoptotic (%): 73% and 57%
  Population Fragmented Nuclei (%): 24% and 16%
  Population Healthy Nuclei (%): 66% and 74%
  Population Hoechst High Intensity Objects (%): 1% and 2%
  Population Membrane Permeable-Phenotype (%): 4% and 5%
  Population Mitochondria Different-Phenotype (%): 1% and 5%
  Population Mitotic Cells (%): 26% and 42%
  Population Normal (%): 98% and 97%
  Population Pyknosed Nuclei (%): 8% and 9%
  Population Tubulin-Different-Phenotype (%): 2%
  Total Cell Count: 261 and 146
[4]
  Population Apoptotic (%): 78% and 75%
  Population Fragmented Nuclei (%): 30% and 16%
  Population Healthy Nuclei (%): 61% and 80%
  Population Hoechst High Intensity Objects (%): 0% and 2%
  Population Membrane Permeable-Phenotype (%): 8% and 5%
  Population Mitochondria Different-Phenotype (%): 2% and 4%
  Population Mitotic Cells (%): 21% and 25%
  Population Normal (%): 99% and 97%
  Population Pyknosed Nuclei (%): 8% and 2%
  Population Tubulin-Different-Phenotype (%): 2% and 3%
  Total Cell Count: 237 and 148
[5]
  Population Apoptotic (%): 84% and 76%
  Population Fragmented Nuclei (%): 19% and 18%
  Population Healthy Nuclei (%): 71% and 72%
  Population Hoechst High Intensity Objects (%): 1% and 6%
  Population Membrane Permeable-Phenotype (%): 1% and 4%
  Population Mitochondria Different-Phenotype (%): 1% and 2%
  Population Mitotic Cells (%): 15% and 23%
  Population Normal (%): 98% and 93%
  Population Pyknosed Nuclei (%): 9% and 8%
  Population Tubulin-Different-Phenotype (%): 1% and 2%
  Total Cell Count: 362 and 207
[6]
  Population Apoptotic (%): 90% and 76%
  Population Fragmented Nuclei (%): 26% and 12%
  Population Healthy Nuclei (%): 66% and 79%
  Population Hoechst High Intensity Objects (%): 1%
  Population Membrane Permeable-Phenotype (%): 5% and 3%
  Population Mitochondria Different-Phenotype (%): 1%
  Population Mitotic Cells (%): 9% and 23%
  Population Normal (%): 98%
  Population Pyknosed Nuclei (%): 6% and 8%
  Population Tubulin-Different-Phenotype (%): 2%
  Total Cell Count: 321 and 210
